Experimental data reported in ChEMBL document CHEMBL5303300, “EUbOPEN Chemogenomics Library - Multiplex” (2023).
Several values for one entry are separate records, joined by “and”; a condition that tells them apart may be missing. Identical values can stand only once.

System: U2OS
Assay: Multiplex assay against U2OS
Format: toxicity, cell-based
Details: human, number of replicates 2
Outline: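 Tubulin, mitochondrial-mass and membrane-permeability phenotypes are per cents of healthy-nucleus cells. Cells were gated by CellPathfinder machine learning into Hoechst high-intensity objects or normal cells, normal cells into healthy, pyknosed or fragmented nuclei, and pyknosed cells into mitotic or apoptotic. Before that, live cells stained at seeding with Hoechst33342, BioTracker Green Microtubule Cytoskeleton Dye, MitoTracker Red and Annexin V Alexa Fluor 680 were imaged on a CQ1 microscope at 37°C and 5% CO2 after compound addition.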

[1] = 12 h, 1 µM, compound concentration 1 uM
[2] = 12 h, 10 µM, compound concentration 10 uM
[3] = 24 h, 1 µM, compound concentration 1 uM
[4] = 24 h, 10 µM, compound concentration 10 uM
[5] = 48 h, 1 µM, compound concentration 1 uM
[6] = 48 h, 10 µM, compound concentration 10 uM

SMILES: CC(C)c1c(NC(=O)Nc2ccc(Cl)cc2)c(=O)n(-c2ccccc2)n1C
- Population Apoptotic (%) [1]: 33% and 32%
- Population Healthy Nuclei (%) [1]: 66% and 85%
- Population Hoechst High Intensity Objects (%) [1]: 0%
- Population Membrane Permeable-Phenotype (%) [1]: 0%
- Population Mitochondria Different-Phenotype (%) [1]: 0%
- Population Mitotic Cells (%) [1]: 66% and 68%
- Population Normal (%) [1]: 100%
- Population Pyknosed Nuclei (%) [1]: 10% and 9%
- Population Tubulin-Different-Phenotype (%) [1]: 65% and 81%
- Population Apoptotic (%) [2]: 100% and 43%
- Population Hoechst High Intensity Objects (%) [2]: 0%
- Population Membrane Permeable-Phenotype (%) [2]: 0% and 2%
- Population Mitochondria Different-Phenotype (%) [2]: 0%
- Population Normal (%) [2]: 100% and 99%
- Population Pyknosed Nuclei (%) [2]: 6%
- Population Tubulin-Different-Phenotype (%) [2]: 85% and 66%
- Population Apoptotic (%) [3]: 50% and 26%
- Population Healthy Nuclei (%) [3]: 68% and 89%
- Population Hoechst High Intensity Objects (%) [3]: 0%
- Population Membrane Permeable-Phenotype (%) [3]: 0% and 1%
- Population Mitochondria Different-Phenotype (%) [3]: 0%
- Population Mitotic Cells (%) [3]: 50% and 73%
- Population Normal (%) [3]: 100% and 99%
- Population Pyknosed Nuclei (%) [3]: 15% and 7%
- Population Tubulin-Different-Phenotype (%) [3]: 61% and 84%
- Population Apoptotic (%) [4]: 100% and 36%
- Population Healthy Nuclei (%) [4]: 32% and 87%
- Population Hoechst High Intensity Objects (%) [4]: 0%
- Population Membrane Permeable-Phenotype (%) [4]: 0% and 2%
- Population Mitochondria Different-Phenotype (%) [4]: 0%
- Population Normal (%) [4]: 100%
- Population Pyknosed Nuclei (%) [4]: 2% and 8%
- Population Tubulin-Different-Phenotype (%) [4]: 64% and 78%
- Population Apoptotic (%) [5]: 50% and 49%
- Population Fragmented Nuclei (%) [5]: 12% and 3%
- Population Healthy Nuclei (%) [5]: 72% and 88%
- Population Hoechst High Intensity Objects (%) [5]: 0%
- Population Membrane Permeable-Phenotype (%) [5]: 0% and 1%
- Population Mitochondria Different-Phenotype (%) [5]: 0%
- Population Mitotic Cells (%) [5]: 50%
- Population Normal (%) [5]: 100% and 99%
- Population Pyknosed Nuclei (%) [5]: 15% and 7%
- Population Tubulin-Different-Phenotype (%) [5]: 62% and 85%
- Population Apoptotic (%) [6]: 100% and 55%
- Population Healthy Nuclei (%) [6]: 31% and 91%
- Population Hoechst High Intensity Objects (%) [6]: 0%
- Population Membrane Permeable-Phenotype (%) [6]: 0% and 1%
- Population Mitochondria Different-Phenotype (%) [6]: 0%
- Population Normal (%) [6]: 100%
- Population Pyknosed Nuclei (%) [6]: 1% and 5%
- Population Tubulin-Different-Phenotype (%) [6]: 77% and 80%

SMILES: C=CC(=O)Nc1cccc(C)c1Nc1ncc2cc(-c3c(Cl)c(OC)cc(OC)c3Cl)ccc2n1
- Population Apoptotic (%) [1]: 81% and 76%
- Population Fragmented Nuclei (%) [1]: 9% and 3%
- Population Healthy Nuclei (%) [1]: 69% and 91%
- Population Hoechst High Intensity Objects (%) [1]: 1% and 0%
- Population Membrane Permeable-Phenotype (%) [1]: 5% and 0%
- Population Mitochondria Different-Phenotype (%) [1]: 0%
- Population Mitotic Cells (%) [1]: 18% and 23%
- Population Normal (%) [1]: 98% and 100%
- Population Tubulin-Different-Phenotype (%) [1]: 75% and 77%
- Population Apoptotic (%) [2]: 54% and 69%
- Population Healthy Nuclei (%) [2]: 45% and 68%
- Population Hoechst High Intensity Objects (%) [2]: 0%
- Population Membrane Permeable-Phenotype (%) [2]: 0% and 5%
- Population Mitochondria Different-Phenotype (%) [2]: 0% and 9%
- Population Mitotic Cells (%) [2]: 45% and 30%
- Population Normal (%) [2]: 100%
- Population Pyknosed Nuclei (%) [2]: 33% and 26%
- Population Tubulin-Different-Phenotype (%) [2]: 80% and 56%
- Population Apoptotic (%) [3]: 71% and 50%
- Population Healthy Nuclei (%) [3]: 63% and 88%
- Population Hoechst High Intensity Objects (%) [3]: 1% and 0%
- Population Membrane Permeable-Phenotype (%) [3]: 0% and 1%
- Population Mitochondria Different-Phenotype (%) [3]: 0%
- Population Mitotic Cells (%) [3]: 28% and 50%
- Population Normal (%) [3]: 98% and 100%
- Population Pyknosed Nuclei (%) [3]: 18% and 8%
- Population Tubulin-Different-Phenotype (%) [3]: 87% and 78%
- Population Apoptotic (%) [4]: 86% and 90%
- Population Fragmented Nuclei (%) [4]: 17% and 7%
- Population Healthy Nuclei (%) [4]: 40% and 54%
- Population Hoechst High Intensity Objects (%) [4]: 0%
- Population Membrane Permeable-Phenotype (%) [4]: 0% and 1%
- Population Mitochondria Different-Phenotype (%) [4]: 0% and 8%
- Population Mitotic Cells (%) [4]: 13% and 9%
- Population Normal (%) [4]: 100%
- Population Pyknosed Nuclei (%) [4]: 42% and 38%
- Population Tubulin-Different-Phenotype (%) [4]: 92% and 65%
- Population Apoptotic (%) [5]: 70% and 59%
- Population Fragmented Nuclei (%) [5]: 10% and 1%
- Population Healthy Nuclei (%) [5]: 72% and 88%
- Population Hoechst High Intensity Objects (%) [5]: 1% and 0%
- Population Membrane Permeable-Phenotype (%) [5]: 4% and 1%
- Population Mitochondria Different-Phenotype (%) [5]: 1% and 0%
- Population Mitotic Cells (%) [5]: 29% and 40%
- Population Normal (%) [5]: 98% and 99%
- Population Pyknosed Nuclei (%) [5]: 17% and 9%
- Population Tubulin-Different-Phenotype (%) [5]: 90% and 85%
- Population Apoptotic (%) [6]: 77% and 93%
- Population Fragmented Nuclei (%) [6]: 6% and 9%
- Population Healthy Nuclei (%) [6]: 31% and 40%
- Population Hoechst High Intensity Objects (%) [6]: 0% and 1%
- Population Membrane Permeable-Phenotype (%) [6]: 11% and 10%
- Population Mitochondria Different-Phenotype (%) [6]: 11% and 10%
- Population Normal (%) [6]: 100% and 98%
- Population Pyknosed Nuclei (%) [6]: 62% and 50%
- Population Tubulin-Different-Phenotype (%) [6]: 100% and 91%

SMILES: CNc1ncc2cc(-c3ccc(-c4cccc(C)n4)cc3Cl)c(=O)n(C[C@H]3OC[C@H](N)CO3)c2n1
- Population Apoptotic (%) [1]: 75% and 70%
- Population Healthy Nuclei (%) [1]: 33% and 85%
- Population Hoechst High Intensity Objects (%) [1]: 0%
- Population Mitochondria Different-Phenotype (%) [1]: 7% and 0%
- Population Mitotic Cells (%) [1]: 25% and 29%
- Population Normal (%) [1]: 100% and 99%
- Population Pyknosed Nuclei (%) [1]: 19% and 10%
- Population Tubulin-Different-Phenotype (%) [1]: 42% and 70%
- Population Apoptotic (%) [2]: 60% and 36%
- Population Fragmented Nuclei (%) [2]: 38% and 16%
- Population Healthy Nuclei (%) [2]: 28% and 54%
- Population Hoechst High Intensity Objects (%) [2]: 5% and 0%
- Population Membrane Permeable-Phenotype (%) [2]: 15% and 11%
- Population Mitotic Cells (%) [2]: 39% and 63%
- Population Normal (%) [2]: 94% and 99%
- Population Pyknosed Nuclei (%) [2]: 32% and 29%
- Population Tubulin-Different-Phenotype (%) [2]: 50% and 38%
- Population Apoptotic (%) [3]: 80% and 76%
- Population Healthy Nuclei (%) [3]: 42% and 79%
- Population Hoechst High Intensity Objects (%) [3]: 0%
- Population Mitochondria Different-Phenotype (%) [3]: 5% and 1%
- Population Mitotic Cells (%) [3]: 20% and 23%
- Population Normal (%) [3]: 100% and 99%
- Population Pyknosed Nuclei (%) [3]: 23% and 12%
- Population Tubulin-Different-Phenotype (%) [3]: 50% and 75%
- Population Apoptotic (%) [4]: 43% and 53%
- Population Fragmented Nuclei (%) [4]: 31% and 17%
- Population Healthy Nuclei (%) [4]: 20% and 51%
- Population Hoechst High Intensity Objects (%) [4]: 6% and 1%
- Population Mitochondria Different-Phenotype (%) [4]: 57% and 19%
- Population Mitotic Cells (%) [4]: 56% and 46%
- Population Normal (%) [4]: 93% and 98%
- Population Pyknosed Nuclei (%) [4]: 47% and 31%
- Population Tubulin-Different-Phenotype (%) [4]: 21% and 32%
- Population Apoptotic (%) [5]: 75% and 83%
- Population Healthy Nuclei (%) [5]: 54% and 80%
- Population Hoechst High Intensity Objects (%) [5]: 0%
- Population Membrane Permeable-Phenotype (%) [5]: 9% and 2%
- Population Mitochondria Different-Phenotype (%) [5]: 4% and 1%
- Population Mitotic Cells (%) [5]: 25% and 16%
- Population Normal (%) [5]: 100% and 99%
- Population Pyknosed Nuclei (%) [5]: 16% and 13%
- Population Tubulin-Different-Phenotype (%) [5]: 73% and 79%
- Population Apoptotic (%) [6]: 60% and 61%
- Population Fragmented Nuclei (%) [6]: 45% and 16%
- Population Hoechst High Intensity Objects (%) [6]: 5% and 1%
- Population Mitotic Cells (%) [6]: 39% and 38%
- Population Normal (%) [6]: 94% and 98%
- Population Pyknosed Nuclei (%) [6]: 41% and 34%
- Population Tubulin-Different-Phenotype (%) [6]: 44% and 50%
